High-throughput results from PubChem BioAssay.
Runt-CBFb FRET: inhibitors of human RUNX1 Runt domain binding to CBFb | Q01196+Q13951 | Cerulean-Runt/Venus-CBFb FRET ratio 530/480, 1 h | inhibition, % at 20 µM | hit rate 0.46% among 220,000;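 active = inhibition over about 50% at 20 µM in the single-dose screen, limit read from the data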
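test system = Cerulean-Runt domain fusion protein, energy donor | probe or stimulus = Venus-CBFb binding partner, 100 nM | incubation = two 1 h room-temperature incubations shielded from light | detection = fluorescence energy transfer, 422 nm excitation, 530/480 nm emission | measure = loss of energy transfer signal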
Hck Nef HTS: human Hck-Nef kinase inhibition. P08631. inhibition, % at 20 µM. hit rate 0.68% among 220,000. Recombinant Hck-YEEI plus Nef, Z-Lyte FRET kinase assay;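 active = Hck-Nef kinase inhibition above about 50%, limit read from the data; inactive = inhibition below that limit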
Target sequence (P08631 whole entry, looked up): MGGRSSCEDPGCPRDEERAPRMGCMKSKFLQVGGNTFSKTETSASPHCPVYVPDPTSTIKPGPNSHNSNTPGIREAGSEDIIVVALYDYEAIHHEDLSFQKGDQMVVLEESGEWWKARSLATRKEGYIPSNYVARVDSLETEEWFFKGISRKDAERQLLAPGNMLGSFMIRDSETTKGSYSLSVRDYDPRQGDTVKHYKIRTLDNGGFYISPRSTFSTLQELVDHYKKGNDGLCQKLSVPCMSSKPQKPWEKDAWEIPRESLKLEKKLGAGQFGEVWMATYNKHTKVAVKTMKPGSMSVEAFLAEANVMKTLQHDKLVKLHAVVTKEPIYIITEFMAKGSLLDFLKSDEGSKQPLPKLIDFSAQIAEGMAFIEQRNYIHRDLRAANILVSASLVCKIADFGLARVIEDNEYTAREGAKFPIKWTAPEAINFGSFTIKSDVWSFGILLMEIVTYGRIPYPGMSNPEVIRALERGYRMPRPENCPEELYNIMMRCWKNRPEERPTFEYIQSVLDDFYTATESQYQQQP
PfM18AAP inh-1: blocks P. falciparum M18 aspartyl aminopeptidase; recombinant PfM18AAP, H-Glu-NHMec fluorogenic cleavage; inhibition, % at 7.35 µM; hit rate 1.2% among 290,000;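 active = inhibition above the campaign mean inhibition over all tested compounds plus 3 SD, cut at about 28% in these data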
RanGTP-Imp inh: inhibitors of RanGTP-importin-beta interaction, primary screen, biochemical, FRET, CFP-Ran, YFP-importin-beta, homogeneous; hit rate 1.1% among 300,000; inhibition, % (test concentration not listed); cell-free CFP-Ran/YFP-importin-beta FRET ratio;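 active = more than half of the replicate wells show a fall in the fluorescence ratio signal beyond about 16%, limit read from the data, passing the limit was not always enough; inconclusive = exactly half of the replicate wells pass the set limit; inactive = fewer than half of replicates pass the limit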
RBBP9 inh: inhibitors of human serine hydrolase RBBP9. recombinant RBBP9, FP-Rh probe fluorescence polarization. AID 1515. hit rate 0.2% among 220,000. inhibition, % at 7.94 µM;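 active = inhibition above the campaign mean of all tested compounds plus 3 SD, cut at about 14% in these data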
Target sequence (O75884 whole entry, looked up): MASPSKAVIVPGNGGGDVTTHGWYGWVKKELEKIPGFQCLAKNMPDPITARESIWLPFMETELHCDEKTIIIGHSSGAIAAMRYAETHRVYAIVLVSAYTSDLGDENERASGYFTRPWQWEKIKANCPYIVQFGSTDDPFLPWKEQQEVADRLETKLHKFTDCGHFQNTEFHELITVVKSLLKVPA
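Controls: DMSO-treated enzyme wells and wells lacking RBBP9 | Material: RBBP9 protein | Technique: Fluorescence polarization | Replication: Single well per compound, no replicates | Buffer or medium: Tris-NaCl-Pluronic buffer, pH 8.0 | Timing: 30 min compound preincubation, 45 min probe labeling, 25 °C | Read-out basis: Percent inhibition from mP, scaled between DMSO and no-protein wells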
Runt-SMMHC FRET: Runt domain-CBFb-SMMHC interaction inhibition. AID 1434. inhibition, % at 20 µM. Cerulean-Runt/Venus-CBFb-SMMHC FRET ratio 530/480, 1 h. hit rate 0.74% among 220,000;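 active = mean inhibition across duplicate retests at 20 µM reaching about 50%, limit read from the data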;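 also: inhibitors lower the FRET ratio by blocking Runt binding to CBFb-SMMHC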
PfM18AAP inh-2: PfM18AAP inhibition, confirmation; shares compounds with PfM18AAP inh-1; recombinant PfM18AAP, H-Glu-NHMec fluorogenic cleavage; inhibition, % at 7.35 µM; hit rate 28% among 2,400;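 active = mean inhibition over replicate wells above the hit cutoff set for the earlier primary screen, cut at about 29% in these data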
CTSL1 counter: Cathepsin L (human) inhibition, confirmation; purified cathepsin L1, Z-Leu-Arg-MCA fluorescence; inhibition, % at 5.96 µM; 2,400 tested, under 10 active; shares compounds with PfM18AAP inh-1;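 active = average inhibition across replicates above the hit cutoff set in the earlier primary screen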
Hits are given with their value. Shown are actives, neighbours in structure and some others; about 2.9% of the full set was active somewhere.

What do the screens show for `O=C(O)c1ccc(N/N=C/c2ccc(C(F)(F)F)cc2)cc1`?
Runt-CBFb FRET: inactive; Hck Nef HTS: inactive; PfM18AAP inh-1: inactive; RanGTP-Imp inh: inactive; RBBP9 inh: inactive; Runt-SMMHC FRET: inactive

Results for O=C(Nn1cnnc1)c1ccc(Cl)c(Cl)c1 ?
PfM18AAP inh-1: 51.7; RanGTP-Imp inh: inactive; PfM18AAP inh-2: 50.2; CTSL1 counter: inactive

Results for O=C(CSc1ncn[nH]1)c1ccc(OC(F)F)cc1 ?
Runt-CBFb FRET: inactive; Hck Nef HTS: inactive; PfM18AAP inh-1: 39; RanGTP-Imp inh: inactive; RBBP9 inh: inactive; Runt-SMMHC FRET: inactive; PfM18AAP inh-2: inactive; CTSL1 counter: inactive

Results for Cc1oc2c(O)c(O)ccc2c(=O)c1-c1ccc(Cl)cc1 ?
PfM18AAP inh-1: 44; RanGTP-Imp inh: inactive; PfM18AAP inh-2: inactive; CTSL1 counter: inactive

How did CSc1nc(=S)c2[nH]c(=S)[nH]c2[nH]1 do in these assays?
Runt-CBFb FRET: inactive; Hck Nef HTS: inactive; PfM18AAP inh-1: 46; RanGTP-Imp inh: inactive; RBBP9 inh: inactive; Runt-SMMHC FRET: 51; PfM18AAP inh-2: 40; CTSL1 counter: inactive

Results for Cc1cc(C)cc(NC(=O)Nn2cnnc2)c1 ?
PfM18AAP inh-1: 54.5; RanGTP-Imp inh: inactive; PfM18AAP inh-2: 37.4; CTSL1 counter: inactive

What do the screens show for `COc1ccc(C2C(C#N)=C(C)NC3=C2C(=O)CC(C)(C)C3)c(OC)c1` (stereo unspecified)?
Runt-CBFb FRET: inactive; Hck Nef HTS: inactive; PfM18AAP inh-1: inactive; RanGTP-Imp inh: inactive; RBBP9 inh: inactive; Runt-SMMHC FRET: inactive

What do the screens show for `O=C(NNc1nc2c(F)cc(F)cc2s1)c1ccccc1`?
Runt-CBFb FRET: inactive; Hck Nef HTS: inactive; PfM18AAP inh-1: 38.9; RanGTP-Imp inh: inactive; RBBP9 inh: inactive; Runt-SMMHC FRET: inactive; PfM18AAP inh-2: inactive; CTSL1 counter: inactive

How did CCN(CC)c1ccc(/C=N/n2c(=S)[nH]nc(C)c2=O)cc1 do in these assays?
Runt-CBFb FRET: inactive; Hck Nef HTS: inactive; PfM18AAP inh-1: 35; RanGTP-Imp inh: inactive; RBBP9 inh: inactive; Runt-SMMHC FRET: inactive; PfM18AAP inh-2: inactive; CTSL1 counter: inactive

Results for Cc1cccnc1NC(=S)NCCc1ccccc1 ?
Runt-CBFb FRET: inactive; Hck Nef HTS: inactive; PfM18AAP inh-1: 42; RanGTP-Imp inh: inactive; RBBP9 inh: inactive; Runt-SMMHC FRET: inactive; PfM18AAP inh-2: inactive; CTSL1 counter: inactive

What do the screens show for `CC(=O)N1CCN(C(=S)c2ccc([N+](=O)[O-])cc2)CC1`?
Runt-CBFb FRET: inactive; Hck Nef HTS: inactive; PfM18AAP inh-1: inactive; RanGTP-Imp inh: inactive; RBBP9 inh: inactive; Runt-SMMHC FRET: inactive

Results for CCOC(=O)N1CCN(S(=O)(=O)c2ccc(C(=O)NNc3nc4c(C)cc(C)cc4s3)cc2)CC1 ?
Runt-CBFb FRET: inactive; Hck Nef HTS: inactive; PfM18AAP inh-1: 39; RanGTP-Imp inh: inactive; RBBP9 inh: inactive; Runt-SMMHC FRET: inactive; PfM18AAP inh-2: inactive; CTSL1 counter: inactive

What do the screens show for `CC(=O)c1ccc(N(CC(=O)NC2CCCC2)C(=O)CCC(=O)Nc2cc(C)on2)cc1`?
PfM18AAP inh-1: inactive; RanGTP-Imp inh: inactive

How did O=C(O)c1ccc(-n2cc(C(=O)c3ccccc3O)cn2)cc1 do in these assays?
PfM18AAP inh-1: inactive; RanGTP-Imp inh: inactive

Results for Cc1nc(NN)c2c3c(sc2n1)COC(C)(C)C3 ?
PfM18AAP inh-1: 58.1; RanGTP-Imp inh: inactive; PfM18AAP inh-2: inactive; CTSL1 counter: inactive

How did CNC(=O)CSc1nc2cccnc2n1-c1ccc(F)cc1 do in these assays?
PfM18AAP inh-1: inactive; RanGTP-Imp inh: inactive

Results for CCCN1C(=O)/C(=C/c2c(NCCCOCC)nc3c(C)cccn3c2=O)SC1=S ?
Runt-CBFb FRET: inactive; Hck Nef HTS: inactive; PfM18AAP inh-1: inactive; RBBP9 inh: inactive; Runt-SMMHC FRET: inactive

What do the screens show for `S=C(NCCc1ccccc1)Nc1c(Cl)cccc1Cl`?
Runt-CBFb FRET: inactive; Hck Nef HTS: inactive; PfM18AAP inh-1: 41; RanGTP-Imp inh: inactive; RBBP9 inh: inactive; Runt-SMMHC FRET: inactive; PfM18AAP inh-2: inactive; CTSL1 counter: inactive

Results for CC(C)(C)NC(=O)C(Cc1ccccc1)N1C(=O)c2ccccc2C1=O (stereo unspecified) ?
PfM18AAP inh-1: inactive; RanGTP-Imp inh: inactive

How did Oc1ccc(/C=C/c2cc(O)cc(O)c2)cc1 do in these assays?
Runt-CBFb FRET: inactive; Hck Nef HTS: inactive; PfM18AAP inh-1: 59.0; RanGTP-Imp inh: inactive; RBBP9 inh: inactive; Runt-SMMHC FRET: inactive; PfM18AAP inh-2: 58.5; CTSL1 counter: inactive

How did Cc1cccc(NC(=S)NC2CCCCC2)n1 do in these assays?
Runt-CBFb FRET: inactive; Hck Nef HTS: inactive; PfM18AAP inh-1: 36; RanGTP-Imp inh: inactive; RBBP9 inh: inactive; Runt-SMMHC FRET: inactive; PfM18AAP inh-2: inactive; CTSL1 counter: inactive

How did CCC(=O)N(CCc1ccccc1)Cc1cc2cccc(C)c2[nH]c1=O do in these assays?
PfM18AAP inh-1: inactive; RanGTP-Imp inh: inactive

Results for COc1ccc(OC)c(S(=O)(=O)N2CCC(C(=O)NCc3ccncc3)CC2)c1 ?
PfM18AAP inh-1: inactive; RanGTP-Imp inh: inactive

Results for NC(=O)CCn1c2ccccc2c2ccccc21 ?
Runt-CBFb FRET: inactive; Hck Nef HTS: inactive; PfM18AAP inh-1: inactive; RanGTP-Imp inh: inactive; RBBP9 inh: inactive; Runt-SMMHC FRET: inactive

What do the screens show for `COc1cccc(-n2c(SCc3cc(=O)oc4cc(O)c(O)cc34)nc3ccccc3c2=O)c1`?
Runt-CBFb FRET: 67.3; Hck Nef HTS: 74.1; PfM18AAP inh-1: 55.9; RanGTP-Imp inh: inactive; RBBP9 inh: inactive; PfM18AAP inh-2: inactive; CTSL1 counter: inactive

What do the screens show for `COc1ccc(N=Cc2c(OC)ccc3ccccc23)cc1`?
RanGTP-Imp inh: inactive

What do the screens show for `CCOc1ccc(CN(C)C(=O)[C@H](Cc2ccccc2)NC(=O)OCc2ccccc2)cc1OC`?
PfM18AAP inh-1: inactive; RanGTP-Imp inh: inactive

What do the screens show for `O=C1COc2ccc(-c3csc(NCC4CCCO4)n3)cc2N1` (stereo unspecified)?
Runt-CBFb FRET: inactive; Hck Nef HTS: inactive; PfM18AAP inh-1: inactive; RanGTP-Imp inh: inactive; RBBP9 inh: inactive; Runt-SMMHC FRET: inactive
